CAL PDZ FP-1: inhibitors of human CAL PDZ peptide binding; purified CAL PDZ, TMR-peptide fluorescence polarization, 1 h; inhibition, % at 20 µM; 330,000 compounds, 0.02% hits;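 active = highest replicate inhibition of at least 40%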;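 note: plate controls were DMSO neutral control wells for no effect and unlabeled competitor peptide control wells for full effect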
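Assay system – tagged CAL PDZ protein CerCALP, purified · Timing – 1 h at RT · Compound – single point, 20 µM · Measured by – fluorescence polarization from S- and P-plane intensities, G-factor corrected · Evaluation – inhibition from polarization loss · Probe or stimulus – TMR reporter peptide T*-PRC34 · Buffer or medium – pH 7.4 phosphate-saline buffer, reducing agent, detergent, IgG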
CAL PDZ FP-2: blocks peptide binding to the human CAL PDZ domain; Q9HD26; purified CAL PDZ, TMR-peptide fluorescence polarization, 1 h; inhibition, % at 24.9 µM; 300,000 compounds, 0.92% hits; AID 602252;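 active = mean inhibition of at least 30% with at least half of replicates also reaching 30%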;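 note: 0% = DMSO neutral control and 100% = excess unlabeled competitor peptide PRC23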
Dyrk1A ADPGlo: inhibitors of rat Dyrk1A kinase; ADP-Glo luminescence, NFATc1 peptide; inhibition, % at 12.5 µM; 310,000 compounds, 0.43% hits; AID 504441; in the data active = inhibition above about 50%;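 note: plate controls were vehicle with enzyme for no effect and no enzyme for full effect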
ARNT TACC3 PPI: disruptors of human ARNT/TACC3 interaction | Q9Y6A5 | AlphaScreen His-ARNT PAS-B/GST-TACC3 binding, luminescence; TACC3 fragment carries E629A point mutation | inhibition, % at 9.99 µM | 390,000 compounds, 0.66% hits | AID 623870;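 active = mean inhibition of replicates at least 50% and at least half of replicates each reaching 50%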;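 note: 0% = complete ARNT plus TACC3 wells and 100% = ARNT alone without TACC3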
* = called active by the depositor; nt = no result given. Compounds with a hit are over-represented: about 1.4% of the library has one in this group of screens.

SMILES	CAL PDZ FP-1	CAL PDZ FP-2	Dyrk1A ADPGlo	ARNT TACC3 PPI
CCOC(=O)C1CCN(c2c(NCCN(CC)c3ccccc3)c(=O)c2=O)CC1	0.0	54.2*	-2.5	4.1
O=C(NNc1ccccn1)C(=O)NNS(=O)(=O)c1ccc(F)cc1	-2.2	-0.9	-3.0	62.8*
CCOCCc1nnc(NC(=O)CS(=O)(=O)c2ccc(C)cc2)s1	0.0	92.9*	1.2	-2.8
COc1ccc(NC(=O)C[C@H]2CC[C@H]3[C@@H](COc4ccc(NC(=O)C5CC5)cc4C(=O)N3C)O2)cc1	nt	nt	nt	0.2
Cc1ccc(-c2csc3ncnc(SCC(=O)NCc4ccc5c(c4)OCO5)c23)cc1	-3.5	-4.8	4.1	-5.2
C[C@@H]1CCCCO[C@@H](CN(C)S(=O)(=O)c2ccc(F)cc2)[C@@H](C)CN([C@@H](C)CO)C(=O)c2cc(NS(=O)(=O)c3ccc(F)cc3)ccc2O1	nt	nt	nt	5.1
Cc1cccc(NC(=O)CSc2cccc3cccnc23)c1C	-0.9	-4.5	16.2	83.7*
C/C(=N\N1C(=O)CSC1=S)c1ccc(Br)cc1	-1.5	43.8*	-2.4	2.2
CC(C)CSc1nnc(N)s1	-0.6	57.5*	7.5	-5.7
O=C(C1=NN[C@@H]2C(=O)N(c3ccccc3C(F)(F)F)C(=O)[C@H]12)c1cnccn1	-1.2	122.6*	0.2	-1.5
CC(O)c1cccc(-c2ccc(CN3C[C@]4(CO)O[C@@H](CO)C[C@@H]4S3(=O)=O)cc2)c1 (some centres not stated)	-1.5	42.2*	7.8	-1.6
O=C(CN1CC(c2ccccc2)CC1=O)N/N=C/c1cc(Br)ccc1O (configuration not stated)	-3.2	-4.3	-1.8	48.3*
O=[N+]([O-])c1ccc(SCc2ccco2)cc1N1CCOCC1	-0.6	45.1*	-1.5	6.5
COc1ccc(C(CC(=O)O)NC(=O)c2ccccc2[N+](=O)[O-])cc1 (configuration not stated)	-0.5	31.4*	-7.5	nt
CC(C)NC(=O)N(C)C[C@H]1Oc2ccc(NC(=O)C3CCCCC3)cc2C(=O)N([C@H](C)CO)C[C@H]1C	nt	nt	nt	1.5
CCOc1ccc2[nH]c3c(NCC(C)C)ncnc3c2c1	-0.8	80.7*	-2.1	-1.8
C[C@H](NC(=O)C[C@@H]1CC[C@H](NC(=O)C2CC2)[C@H](CO)O1)c1ccccc1	nt	nt	nt	1.3
C[C@H](CO)N1C[C@H](C)[C@H](CN(C)Cc2ccccc2)Oc2ncc(-c3cccc(F)c3)cc2C1=O	nt	nt	nt	1.0
CSC(=S)NN=C(C)c1cccc(C)n1	-0.1	2.8	1.4	58.9*
O=C(N/N=C/c1ccc(O)cc1O)c1ccncc1	-0.3	0.6	-5.3	73.7*
COc1ccc(NC(=O)Nc2ccc3c(c2)CC(=O)N([C@@H](C)CO)C[C@H](C)[C@@H](CN(C)Cc2ccc(Oc4ccccc4)cc2)O3)cc1	nt	nt	nt	17.1
Cc1noc(C)c1NC(=O)N[C@H]1CC[C@H](CC(=O)N2CCN(C)CC2)O[C@@H]1CO	nt	nt	nt	-2.2
COc1ccc(O)c(C(=O)c2cc(C#N)c(=O)n(-c3ccc(Cl)cc3)c2)c1	-0.4	39.4*	nt	1.4
C[C@@H]1CCCCO[C@@H](CN(C)Cc2ccc(C(=O)O)cc2)[C@H](C)CN([C@H](C)CO)C(=O)c2cc(NC(=O)c3ccccc3)ccc2O1	nt	nt	nt	-0.9
CCOC(=O)C1=CN(Cc2ccco2)S(=O)(=O)N(C)C1c1ccccc1 (configuration not stated)	-0.3	0.0	3.6	2.9
SMILES	CAL PDZ FP-1	CAL PDZ FP-2	Dyrk1A ADPGlo	ARNT TACC3 PPI
C[C@@H]1CN([C@@H](C)CO)C(=O)c2cc(NS(=O)(=O)c3ccccc3)ccc2O[C@@H]1CN(C)Cc1ccncc1	nt	nt	nt	-11.2
Cc1cc(C)nc(SCC(=O)Nc2cc(C)on2)n1	-1.2	0.6	-2.8	-6.9
Cc1cc(C)nc(Nc2n[nH]c(-c3ccccc3Cl)n2)n1	0.1	38.2*	-2.2	-1.2
Cc1ccc(-c2ccc3c(c2)O[C@H](CN(C)C)[C@H](C)CN([C@@H](C)CO)S3(=O)=O)cc1	nt	nt	nt	8.1
O=C(NNS(=O)(=O)c1ccc(F)cc1)c1ccccc1F	-5.3	40.9*	2.1	-1.3
Cc1noc(C)c1S(=O)(=O)Nc1ccc2c(c1)C(=O)N([C@H](C)CO)C[C@@H](C)[C@H](CN(C)C)O2	nt	nt	nt	2.7
O=C(N/N=C/c1ccco1)c1cc(-c2cccs2)[nH]n1	-5.1	40.6*	28.0	3.9
COC(=O)C[C@H]1CC[C@@H](NS(=O)(=O)c2ccc(OC)cc2)[C@H](CO)O1	nt	nt	nt	48.0*
O=C1c2ccsc2SCCN1Cc1ccc(F)cc1	nt	38.6*	0.6	9.4
COc1ccc(Cl)cc1C(=O)Nc1ccccc1N1CCCCC1	-2.1	-8.0	-2.8	-9.6
COc1ccc(NC(=O)N[C@@H]2CC[C@@H](CCn3cc(-c4ccccn4)nn3)O[C@H]2CO)cc1	nt	nt	nt	61.4*
Cc1ccc(NC(=S)NC2CCN(Cc3ccccc3)CC2)cc1	-0.7	1.1	3.9	1.7
Cc1ccc(O)c(/C=N/NC(=O)CN2CCCC2)c1	-1.2	-4.3	8.3	66.5*
C[C@@H]1CCCCO[C@@H](CN(C)S(=O)(=O)c2cccs2)[C@H](C)CN([C@H](C)CO)C(=O)c2cc(NC(=O)Nc3ccc(C(F)(F)F)cc3)ccc2O1	nt	nt	nt	21.0
COc1ccc(CN(C)C[C@H]2Oc3ccc(NC(=O)Nc4ccc5c(c4)OCO5)cc3C(=O)N([C@H](C)CO)C[C@H]2C)cc1	nt	nt	nt	8.0
COc1cc(N)c(C(=O)c2nccc3cc(OC)c(OC)cc23)cc1OC	0.6	5.4	1.4	6.3
CCC(C)[C@H](NC(=O)N1CCCC1)C(=O)OC (some centres not stated)	0.5	-4.0	3.3	-7.0
CCOc1ccc(N(CC(=O)NCc2ccc(C)cc2)S(=O)(=O)c2c(C)[nH]c(=O)[nH]c2=O)cc1	-0.9	37.8*	0.9	-0.9
O=C(CCc1ccccc1O)N/N=C/c1ccc(Sc2cccc3cccnc23)o1	-1.9	-3.6	4.0	66.0*
COC(=O)C(NC(=O)C(C)NC(=O)OCc1ccccc1)C(C)C (configuration not stated)	0.2	nt	1.7	-4.8
CCn1nc(C(=O)NNC(=O)c2ccccc2)c2ccccc2c1=O	-0.6	nt	0.5	2.3
CCOC(=O)c1[nH]ncc1CN1CCN(Cc2ccccc2)C(CCO)C1 (configuration not stated)	-1.3	30.4*	-1.3	10.0
C#CCOCCOCCOCCNc1nc(N2CCN(C(=O)CCCCCCCCCCNC(=O)[C@H]([C@@H](C)CC)n3cc(CCCCN=C(N)N)nn3)CC2)nc(N2CCN(C(=O)CCCCCCCCCCNC(=O)[C@H](CO)n3cc(CCCCCN)nn3)CC2)n1	-1.9	-1.6	18.5	29.5
O=C1c2ccccc2[C@@]2(Cc3ccccc3N(Cc3ccccc3)C2=O)[C@H](c2ccc(CO)cc2)N1C1CCCCC1	nt	nt	nt	2.3
Cn1c(SSc2ccc(-c3cccnc3)n2C)ccc1-c1cccnc1	-0.7	-3.9	2.3	17.1*
CCNC(=O)Nc1ccc2c(c1)C(=O)N(C)[C@H]1CC[C@@H](CC(=O)NCCN3CCCC3)O[C@H]1CO2	nt	nt	nt	4.9
Cc1c(NC(=O)CSc2ccccc2C(=O)Nc2cccnc2)c(=O)n(-c2ccccc2)n1C	-2.1	83.1*	4.9	-3.0
c1cncc(CNc2ncnc3ccc(-c4ccoc4)cc23)c1	-4.2	-3.7	45.6	-3.6

High-throughput results deposited in PubChem by Broad Institute.
